Data taken from ChEMBL document CHEMBL3526002, “Tissue distribution and identification of radioactivity components at elimination phase after oral administration of [¹⁴C]CS-1036, an α-amylase inhibitor, to rats” (Drug Metab Dispos, 2013).

Key:
Set-up in all cases: dose 5 mg/kg, dosed compound name [14C]CS-1036, route oral
Details in all cases: in vivo
[1] = Drug uptake in albino F344/DuCrlCrlj rat trachea at 5 mg/kg, po after 4 hrs by liquid scintillation counting; type: ADME, organism-based
[2] = Drug uptake in albino F344/DuCrlCrlj rat fat at 5 mg/kg, po after 8 hrs by liquid scintillation counting; type: ADME, organism-based, Adipose tissue
Method in brief: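 Male F344/DuCrlCrlj rats (bought at 7 weeks, acclimatized 5–6 days; 159–167 g; n = 3 per time point) received a single oral dose of [14C]CS-1036 at 5 mg/kg. White adipose tissue was collected after abdominal aortic bleeding at 1, 4, 8, 24, 72, 168 or 336 h. Samples were counted by LSC with external-standard efficiency correction. Results were converted to ng equivalents per g from specific activity and sample weight.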

Blood = experiment: Drug uptake in albino F344/DuCrlCrlj rat blood assessed as ng equivalent of CS-1036 at 5 mg/kg, po after 1 hr by liquid scintillation counting; type: ADME, organism-based
Method in brief: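 Male F344/DuCrlCrlj rats (159–167 g; n = 3 per time point) received a single oral dose of [14C]CS-1036 at 5 mg/kg. Blood was taken from the abdominal aorta at 1, 4, 8, 24, 72, 168 and 336 h. Radioactivity was counted by LSC with external-standard efficiency correction. Results were converted to ng equivalent of CS-1036/ml using specific activity and sample volume, and reported as mean + S.D.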

Zone of skin [3] = experiment: Drug uptake in albino F344/DuCrlCrlj rat skin assessed as ng equivalent of CS-1036 at 5 mg/kg, po after 1 hr by liquid scintillation counting; type: ADME, organism-based
[4] = Drug uptake in albino F344/DuCrlCrlj rat epididymis assessed as ng equivalent of CS-1036 at 5 mg/kg, po after 1 hr by liquid scintillation counting; type: ADME, organism-based
Stomach [5] = experiment: Drug uptake in albino F344/DuCrlCrlj rat stomach assessed as ng equivalent of CS-1036 at 5 mg/kg, po after 1 hr by liquid scintillation counting; type: ADME, organism-based
Adrenal gland [6] = experiment: Drug uptake in albino F344/DuCrlCrlj rat adrenal gland assessed as ng equivalent of CS-1036 at 5 mg/kg, po after 4 hrs by liquid scintillation counting; type: ADME, organism-based
Stomach [7] = experiment: Drug uptake in albino F344/DuCrlCrlj rat stomach assessed as ng equivalent of CS-1036 at 5 mg/kg, po after 72 hrs by liquid scintillation counting; type: ADME, organism-based
Lung = experiment: Drug uptake in albino F344/DuCrlCrlj rat lung at 5 mg/kg, po after 24 hrs by liquid scintillation counting; type: ADME, organism-based
Zone of skin [8] = experiment: Drug uptake in albino F344/DuCrlCrlj rat skin at 5 mg/kg, po after 24 hrs by liquid scintillation counting; type: ADME, organism-based
[9] = Drug uptake in albino F344/DuCrlCrlj rat testis at 5 mg/kg, po after 24 hrs by liquid scintillation counting; type: ADME, organism-based
Large intestine [10] = experiment: Drug uptake in albino F344/DuCrlCrlj rat large intestine at 5 mg/kg, po after 24 hrs by liquid scintillation counting; type: ADME, organism-based
Kidney [11] = experiment: Drug uptake in albino F344/DuCrlCrlj rat kidney assessed as ng equivalent of CS-1036 at 5 mg/kg, po after 168 hrs by liquid scintillation counting; type: ADME, organism-based
[12] = Drug uptake in albino F344/DuCrlCrlj rat pituitary gland at 5 mg/kg, po after 72 hrs by liquid scintillation counting; type: ADME, organism-based
[13] = Drug uptake in albino F344/DuCrlCrlj rat skeletal muscle at 5 mg/kg, po after 72 hrs by liquid scintillation counting; type: ADME, organism-based, Muscle tissue
Stomach [14] = experiment: Drug uptake in albino F344/DuCrlCrlj rat stomach at 5 mg/kg, po after 72 hrs by liquid scintillation counting; type: ADME, organism-based
Large intestine [15] = experiment: Drug uptake in albino F344/DuCrlCrlj rat large intestine assessed as ng equivalent of CS-1036 at 5 mg/kg, po after 4 hrs by liquid scintillation counting; type: ADME, organism-based
Cerebellum [16] = experiment: Drug uptake in albino F344/DuCrlCrlj rat cerebellum assessed as ng equivalent of CS-1036 at 5 mg/kg, po after 8 hrs by liquid scintillation counting; type: ADME, organism-based
Thymus [17] = experiment: Drug uptake in albino F344/DuCrlCrlj rat thymus assessed as ng equivalent of CS-1036 at 5 mg/kg, po after 8 hrs by liquid scintillation counting; type: ADME, organism-based
Adrenal gland [18] = experiment: Drug uptake in albino F344/DuCrlCrlj rat adrenal gland assessed as ng equivalent of CS-1036 at 5 mg/kg, po after 8 hrs by liquid scintillation counting; type: ADME, organism-based
Spleen [19] = experiment: Drug uptake in albino F344/DuCrlCrlj rat spleen assessed as ng equivalent of CS-1036 at 5 mg/kg, po after 8 hrs by liquid scintillation counting; type: ADME, organism-based
[20] = Drug uptake in albino F344/DuCrlCrlj rat eyeball at 5 mg/kg, po after 1 hr by liquid scintillation counting; type: ADME, organism-based
Liver [21] = experiment: Drug uptake in albino F344/DuCrlCrlj rat liver assessed as ng equivalent of CS-1036 at 5 mg/kg, po after 336 hrs by liquid scintillation counting; type: ADME, organism-based
Small intestine = experiment: Drug uptake in albino F344/DuCrlCrlj rat small intestine at 5 mg/kg, po after 1 hr by liquid scintillation counting; type: ADME, organism-based
Large intestine [22] = experiment: Drug uptake in albino F344/DuCrlCrlj rat large intestine at 5 mg/kg, po after 1 hr by liquid scintillation counting; type: ADME, organism-based
Cerebellum [23] = experiment: Drug uptake in albino F344/DuCrlCrlj rat cerebellum assessed as ng equivalent of CS-1036 at 5 mg/kg, po after 24 hrs by liquid scintillation counting; type: ADME, organism-based
Plasma = experiment: Drug uptake in albino F344/DuCrlCrlj rat plasma at 5 mg/kg, po after 168 hrs by liquid scintillation counting; type: ADME, organism-based
Thymus [24] = experiment: Drug uptake in albino F344/DuCrlCrlj rat thymus at 5 mg/kg, po after 168 hrs by liquid scintillation counting; type: ADME, organism-based
Liver [25] = experiment: Drug uptake in albino F344/DuCrlCrlj rat liver at 5 mg/kg, po after 168 hrs by liquid scintillation counting; type: ADME, organism-based
Cerebellum [26] = experiment: Drug uptake in albino F344/DuCrlCrlj rat cerebellum at 5 mg/kg, po after 336 hrs by liquid scintillation counting; type: ADME, organism-based
Aorta = experiment: Drug uptake in albino F344/DuCrlCrlj rat aorta at 5 mg/kg, po after 336 hrs by liquid scintillation counting; type: ADME, organism-based
[27] = Drug uptake in albino F344/DuCrlCrlj rat testis at 5 mg/kg, po after 336 hrs by liquid scintillation counting; type: ADME, organism-based
Kidney [28] = experiment: Drug uptake in albino F344/DuCrlCrlj rat kidney assessed as ng equivalent of CS-1036 at 5 mg/kg, po after 24 hrs by liquid scintillation counting; type: ADME, organism-based
Spleen [29] = experiment: Drug uptake in albino F344/DuCrlCrlj rat spleen assessed as ng equivalent of CS-1036 at 5 mg/kg, po after 24 hrs by liquid scintillation counting; type: ADME, organism-based
[30] = Drug uptake in albino F344/DuCrlCrlj rat brown fat assessed as ng equivalent of CS-1036 at 5 mg/kg, po after 24 hrs by liquid scintillation counting; type: ADME, organism-based, Brown adipose tissue

## C[C@H]1O[C@@H](O[C@H]2[C@H](O)[C@@H](O)[C@@H](O[14C@H]3[14C@H](O)[14CH2]N[14C@@H]3[14CH2]O)O[C@@H]2CO)[C@H](O)[C@@H](O)[C@@H]1O
[1]
  Radiolabel recovery: 31.1 ngequiv/g
[2]
  Radiolabel recovery: 14 ngequiv/g
Blood
  Radiolabel recovery: 9.5 ngequiv/ml
Zone of skin [3]
  Radiolabel recovery: 2.2 ngequiv/g
[4]
  Radiolabel recovery: 2.8 ngequiv/g
Stomach [5]
  Radiolabel recovery: 640 ngequiv/g
Adrenal gland [6]
  Radiolabel recovery: 8.6 ngequiv/g
Stomach [7]
  Radiolabel recovery: 21.8 ngequiv/g
Lung
  Radiolabel recovery: 72 ngequiv/g
Zone of skin [8]
  Radiolabel recovery: 53.9 ngequiv/g
[9]
  Radiolabel recovery: 31.4 ngequiv/g
Large intestine [10]
  Radiolabel recovery: 299 ngequiv/g
Kidney [11]
  Radiolabel recovery: 5.4 ngequiv/g
[12]
  Radiolabel recovery: 22.1 ngequiv/g
[13]
  Radiolabel recovery: 16.5 ngequiv/g
Stomach [14]
  Radiolabel recovery: 49 ngequiv/g
Large intestine [15]
  Radiolabel recovery: 6620 ngequiv/g
Cerebellum [16]
  Radiolabel recovery: 1.18 ngequiv/g
Thymus [17]
  Radiolabel recovery: 47 ngequiv/g
Adrenal gland [18]
  Radiolabel recovery: 66.9 ngequiv/g
Spleen [19]
  Radiolabel recovery: 84.1 ngequiv/g
[20]
  Radiolabel recovery: 17.7 ngequiv/g
Liver [21]
  Radiolabel recovery: 2.66 ngequiv/g
Small intestine
  Radiolabel recovery: 52100 ngequiv/g
Large intestine [22]
  Radiolabel recovery: 1070 ngequiv/g
Cerebellum [23]
  Radiolabel recovery: 2.3 ngequiv/g
Plasma
  Radiolabel recovery: 3.57 ngequiv/ml
Thymus [24]
  Radiolabel recovery: 12 ngequiv/g
Liver [25]
  Radiolabel recovery: 14.3 ngequiv/g
Cerebellum [26]
  Radiolabel recovery: 5.41 ngequiv/g
Aorta
  Radiolabel recovery: 11 ngequiv/g
[27]
  Radiolabel recovery: 6.02 ngequiv/g
Kidney [28]
  Radiolabel recovery: 16 ngequiv/g
Spleen [29]
  Radiolabel recovery: 10.4 ngequiv/g
[30]
  Radiolabel recovery: 63 ngequiv/g
